The record followed here is ChEMBL document CHEMBL2203151, “Cytotoxic alkaloids from the whole plants of Zephyranthes candida” (J Nat Prod, 2012).

Where only a bound is given, the exact number is not on record here.

Usually IC50 stands for the midpoint of a concentration-inhibition curve.

For experiment [1], the system named is HT-29. Nature of the experiment: Cytotoxicity against human HT-29 cells after 48 hrs by MTT assay. Type of experiment: functional, cell-based. The settings on record: HT-29, 48 h.
For experiment [2], the system named is A549. In words: Cytotoxicity against human A549 cells after 48 hrs by MTT assay. It counts as functional, cell-based. The following applies: A549, 48 h. Background: Formazan colour is commonly taken as a measure of viable cells.
Experiment [3] relates to HepG2. Nature of the experiment: Cytotoxicity against human HepG2 cells after 48 hrs by MTT assay. The settings on record: HepG2, 48 h. It counts as functional, cell-based.
The subject of experiment [4] is K562. In words: Cytotoxicity against human K562 cells after 48 hrs by MTT assay. Type of experiment: functional, cell-based. The settings on record: K562, 48 h.
For another experiment, the system named is HL-60. Nature of the experiment: Cytotoxicity against human HL60 cells after 48 hrs by MTT assay. Type of experiment: functional, cell-based. The settings on record: HL-60, 48 h.
Experiment [5] relates to HT-29. In words: Selectivity index, ratio of IC50 for human BEAS2B cells to IC50 for human HT-29 cells. Type of experiment: functional.
For experiment [6], the system named is HepG2. Nature of the experiment: Selectivity index, ratio of IC50 for human BEAS2B cells to IC50 for human HepG2 cells. Type of experiment: functional.
Experiment [7] has as its system A549. Nature of the experiment: Selectivity index, ratio of IC50 for human BEAS2B cells to IC50 for human A549 cells. Type of experiment: functional.
For experiment [8], the system named is K562. Nature of the experiment: Selectivity index, ratio of IC50 for human BEAS2B cells to IC50 for human K562 cells. Type of experiment: functional.
Experiment [9] in a line: Selectivity index, ratio of IC50 for human BEAS2B cells to IC50 for human HL60 cells. It counts as functional.
Experiment [10] can be described thus: Cytotoxicity against human BEAS2B cells after 48 hrs by MTT assay. It counts as cell-based. The settings on record: BEAS-2B. A digest of the protocol: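 Beas-2B immortalized, non-cancerous bronchial epithelial cells grown in RPMI-1640 or DMEM with 10% FBS, 5% CO2, 37°C. Cells were seeded and allowed to adhere 12 h before compound addition, then exposed for 48 h. DMSO negative and cisplatin positive controls were included. Viability was measured by MTT absorbance at 595 nm, and IC50 was calculated by the Reed–Muench method.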

With `CO[C@@H]1C=C[C@@]23c4cc5c(cc4CN(C[C@@H]2O)[C@H]3C1)OCO5` [(+)-HAEMANTHAMINE], the half-inhibitory concentration (IC50) with HT-29 [1] stood at 2.1 µM; in the experiment on A549 [2], 2.5 µM; with HepG2 [3], 4.8 µM; in the experiment with K562 [4] it was 2.5 µM; in the experiment with HL-60, 1.4 µM.
Take `Cn1c(=O)c2cc3c(cc2c2ccccc21)OCO3`: the IC50 in the experiment with HT-29 [1], with A549 [2], in the experiment on HepG2 [3], with K562 [4] and in the experiment with HL-60 was over 10 µM throughout.
`CO[C@@H]1C=C[C@@]23c4cc5c(cc4C(O)[N+](C)(C[C@@H]2O)[C@H]3C1)OCO5.[Cl-]` (mixture of isomers): the Ratio IC50 in the experiment on HT-29 [5] was found to be 3.1; in the experiment with HepG2 [6], 2.5; in the experiment with A549 [7] it was 3.4; in the experiment on K562 [8] it was 3.7; in experiment [9], 4.1. Moreover, the concentration for half-maximal inhibition (IC50) in experiment [10] was determined as 3.7 µM; with HT-29 [1], 1.2 µM; in the experiment on A549 [2], 1.1 µM; in the experiment with HepG2 [3] it was 1.5 µM; in the experiment on K562 [4] it was 1 µM; with HL-60, 0.91 µM.
Turning to `CC(C)CCn1c(=O)c2cc3c(cc2c2ccccc21)OCO3`, the 50% inhibitory concentration (IC50) in the experiment on HT-29 [1], with A549 [2], in the experiment on HepG2 [3], with K562 [4] and in the experiment with HL-60 was over 10 µM throughout.
Turning to `CO[C@H]1C=C[C@@]23c4cc5c(cc4CN(C)[C@@H]2C(=O)N(C)[C@H]3C1)OCO5` (relative stereo), the IC50 with HT-29 [1], in the experiment with A549 [2], in the experiment with HepG2 [3], in the experiment with K562 [4] and in the experiment on HL-60 was over 10 µM in each case.
On to `C/C=C/C=C/C(=O)N1C[C@H](C)NC[C@H]1C` [NIGRAGILLIN], for which the IC50 in the experiment with HT-29 [1], in the experiment on A549 [2], in the experiment on HepG2 [3], in the experiment with K562 [4] and with HL-60 was over 10 µM throughout.
As for `COc1cc2c(c(OC)c1OC)[C@@H](OC)O[C@@H]1CC=C3CCN(C)[C@H]3[C@H]21`, the 50% inhibitory concentration (IC50) with HT-29 [1], with A549 [2], in the experiment on HepG2 [3], in the experiment with K562 [4] and in the experiment on HL-60 was over 10 µM each time.
Regarding `c1ccc2c(c1)ncc1cc3c(cc12)OCO3` [TRISPHAERIDINE], the IC50 in the experiment on HT-29 [1], in the experiment with A549 [2], in the experiment with HepG2 [3], with K562 [4] and in the experiment on HL-60 was over 10 µM in each case.
As to `O=c1c2cc3c(cc2c2ccccc2n1CCc1ccccc1)OCO3`, the Ratio IC50 with HT-29 [5] stood at 3.2; in the experiment with HepG2 [6], 5.2; in the experiment on A549 [7], 0.56; in the experiment on K562 [8], 10; in [9], 9. Besides, the IC50 in experiment [10] worked out at 7.3 µM; in the experiment with HT-29 [1], 2.3 µM; in the experiment with A549 [2], 13 µM; in the experiment on HepG2 [3], 1.4 µM; in the experiment with K562 [4], 0.7 µM; in the experiment with HL-60, 0.81 µM.
With `CO[C@@H]1C=C[C@@]23c4cc5c(cc4CO[C@]2(O)CN(C)[C@H]3C1)OCO5` [TAZETTINE], the IC50 in the experiment on HT-29 [1], with A549 [2], in the experiment with HepG2 [3], in the experiment with K562 [4] and with HL-60 was over 10 µM throughout.
Take `CCOC(=O)CCn1c(=O)c2cc3c(cc2c2ccccc21)OCO3`: the IC50 in experiment [10] is over 40 µM; in the experiment with HT-29 [1] it was over 10 µM; in the experiment with A549 [2], over 10 µM; with HepG2 [3], over 10 µM; with K562 [4], over 10 µM; with HL-60, over 10 µM.
For `CO[C@@H]1C=C[C@@]23c4cc5c(cc4C(=O)O[C@H]2CN(C)[C@H]3C1)OCO5`, the concentration for half-maximal inhibition (IC50) in the experiment with HT-29 [1], with A549 [2], in the experiment on HepG2 [3], in the experiment with K562 [4] and with HL-60 was over 10 µM each time.
With `CCOC(=O)CCCn1c(=O)c2cc3c(cc2c2ccccc21)OCO3`, the IC50 is 36 µM in experiment [10]; over 10 µM with HT-29 [1]; over 10 µM in the experiment on A549 [2]; over 10 µM with HepG2 [3]; over 10 µM with K562 [4]; over 10 µM in the experiment on HL-60.
As for `CN1Cc2cc3c(cc2-c2ccccc21)OCO3`, the IC50 with HT-29 [1], in the experiment with A549 [2], with HepG2 [3], in the experiment on K562 [4] and in the experiment with HL-60 was over 10 µM each time.
With `O[C@H]1[C@H]2c3cc4c(cc3CN3CCC(=C[C@@H]1O)[C@H]23)OCO4` [LYCORINE], the IC50 in experiment [10] was found to be 4.9 µM; in the experiment with HT-29 [1] it was 3.2 µM; in the experiment on A549 [2], 1.9 µM; in the experiment with HepG2 [3], 3.7 µM; in the experiment with K562 [4], 2.3 µM; in the experiment with HL-60, 1.6 µM.
